Results from ChEMBL document CHEMBL1137778, “One scaffold, three binding modes: novel and selective pteridine reductase 1 inhibitors derived from fragment hits discovered by virtual screening” (J Med Chem, 2009).
The source made the active and inactive calls. The calls are words filed in the database; no cut-off is given here.

Assays:
[1] = biological target: T1, Pteridine reductase, putative (Trypanosoma brucei) (UniProt Q581W1); assay: Inhibition of Trypanosoma brucei pteridine reductase 1 at 100 uM
T1 sequence (whole entry): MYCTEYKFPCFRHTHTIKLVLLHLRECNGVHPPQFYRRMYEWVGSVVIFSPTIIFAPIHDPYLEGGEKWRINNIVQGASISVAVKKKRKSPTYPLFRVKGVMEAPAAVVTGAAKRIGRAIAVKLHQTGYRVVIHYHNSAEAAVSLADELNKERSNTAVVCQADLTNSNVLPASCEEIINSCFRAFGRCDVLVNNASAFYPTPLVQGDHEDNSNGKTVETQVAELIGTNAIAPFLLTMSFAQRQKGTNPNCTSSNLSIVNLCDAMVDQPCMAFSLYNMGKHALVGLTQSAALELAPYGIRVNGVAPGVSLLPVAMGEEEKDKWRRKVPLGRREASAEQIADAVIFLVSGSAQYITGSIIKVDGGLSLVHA
Procedure, shortened: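 TbPTR1 activity followed by cytochrome c reduction coupled to enzymatic tetrahydrobiopterin production: 20 mM sodium citrate, 1 mM EDTA, H2B (0.35 μM), cytc (81 μM), NADPH (100 μM), pH 6.0. Absorbance at 550 nm read within the linear phase. Fragment hits tested once at 100 μM as percent inhibition.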

[2] = biological target: T2, Dihydrofolate reductase (Homo sapiens) (UniProt P00374); assay: Inhibition of human DHFR-mediated reduction of cytochrome c at upto 500 uM
T2 sequence (whole entry): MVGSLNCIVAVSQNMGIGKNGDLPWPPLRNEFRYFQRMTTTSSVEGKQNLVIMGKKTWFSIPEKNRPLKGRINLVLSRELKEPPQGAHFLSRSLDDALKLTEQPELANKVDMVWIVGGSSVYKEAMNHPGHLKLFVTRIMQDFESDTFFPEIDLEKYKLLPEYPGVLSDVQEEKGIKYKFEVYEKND
Procedure, shortened: (§1)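 DHFR (T. brucei or human) activity followed by cytochrome c reduction coupled to enzymatic tetrahydrofolate production: 20 mM sodium citrate, 1 mM EDTA, H2F (4.4 μM), cytc (81 μM), NADPH (100 μM), pH 7.4. Absorbance at 550 nm read within the linear phase. Compounds tested up to 30 μM if PTR1 Kiapp below 1 μM, otherwise up to 500 μM.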

[3] = biological target: Bifunctional dihydrofolate reductase-thymidylate synthase (Trypanosoma brucei brucei) (UniProt Q27783); assay: Inhibition of Trypanosoma brucei DHFR-mediated reduction of cytochrome c at upto 500 uM; procedure, shortened: as §1
Chain of Bifunctional dihydrofolate reductase-thymidylate synthase (Trypanosoma brucei brucei) (Q27783 whole entry, looked up): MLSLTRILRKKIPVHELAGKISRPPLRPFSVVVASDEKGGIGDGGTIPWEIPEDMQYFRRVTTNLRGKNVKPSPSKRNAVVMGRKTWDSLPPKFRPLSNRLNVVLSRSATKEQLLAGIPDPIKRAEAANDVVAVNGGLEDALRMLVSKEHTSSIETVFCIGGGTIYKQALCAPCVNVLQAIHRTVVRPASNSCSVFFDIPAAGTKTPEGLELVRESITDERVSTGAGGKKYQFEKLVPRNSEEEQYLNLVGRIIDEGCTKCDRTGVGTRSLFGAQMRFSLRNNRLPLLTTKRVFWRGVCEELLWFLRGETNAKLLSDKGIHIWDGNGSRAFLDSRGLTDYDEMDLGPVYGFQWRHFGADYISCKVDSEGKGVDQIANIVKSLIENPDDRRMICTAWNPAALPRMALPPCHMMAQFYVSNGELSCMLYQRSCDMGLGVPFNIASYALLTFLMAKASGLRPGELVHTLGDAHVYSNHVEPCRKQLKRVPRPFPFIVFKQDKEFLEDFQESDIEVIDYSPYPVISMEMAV

[4] = biological target: T3, Pteridine reductase, putative (Trypanosoma brucei, UniProt Q581W1); assay: Apparent inhibition of Trypanosoma brucei pteridine reductase 1-mediated reduction of cytochrome c; conditions: read-out: Ki(app)
T3 sequence (Q581W1 whole entry): T1 sequence (whole entry)
Procedure, shortened: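 TbPTR1 activity read through cytochrome c reduction coupled to enzymatic H4B formation. Absorbance at 550 nm read within the linear phase. Kiapp derived by fitting a modified Morrison equation.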

[5] = biological target: T2, Dihydrofolate reductase (Homo sapiens); assay: Inhibition of human DHFR-mediated reduction of cytochrome c at upto 30 uM; procedure, shortened: as §1
[6] = biological target: Bifunctional dihydrofolate reductase-thymidylate synthase (Trypanosoma brucei brucei) (UniProt Q27783); assay: Inhibition of Trypanosoma brucei DHFR-mediated reduction of cytochrome c at upto 30 uM; procedure, shortened: as §1
[7] = Distribution coefficient, log D of the compound; assay type: physicochemical; conditions: octanol/water
[8] = tested on: Trypanosoma brucei; assay: Antitrypanosomal activity against Trypanosoma brucei by cell culture assay; assay type: functional, organism-based

| Structure (SMILES) | inhibition [1] [%] | also measured |
| --- | --- | --- |
| O=c1[nH]c(=O)c2c(-c3ccccc3)csc2[nH]1 | 36.3 | – |
| Oc1ncc(/N=C/c2ccccc2)c(O)n1 | 22.8 | – |
| CCc1n[nH]c(N)n1 | -3.5 | – |
| CNc1nc(N)c(C(=O)C(C)(C)C)s1 | 23 | – |
| CCn1c(N)nc2ccccc21 | – | inhibition [2]: inactive; inhibition [3]: inactive; Ki [4]: > 200 µM |
| Nc1nc2ccccc2n1Cc1ccc(Cl)c(Cl)c1 | – | inhibition [5]: inactive; inhibition [6]: inactive; Ki [4]: 0.4 µM |
| CCCOc1cccc2nc(N)n(Cc3ccc(Cl)c(Cl)c3)c12 | – | inhibition [5]: inactive; inhibition [6]: inactive; Ki [4]: 0.047 µM |
| Nc1nc2ccc(C(=O)N3CCCCC3)cc2s1 | 49.9 | inhibition [2]: inactive; inhibition [3]: inactive; Ki [4]: 141 µM |
| COC(=O)c1ccc2nc(N)sc2c1 | – | inhibition [2]: inactive; inhibition [3]: inactive; Ki [4]: 21.1 µM |
| CC(C)CSc1n[nH]c(N)n1 | 0.9 | – |
| Nc1nc(-c2ccc(O)cc2)cs1 | 43.2 | – |
| Nc1nc(C2CCCCC2)n[nH]1 | 45.1 | – |
| CC(C)CC(=O)Nc1c[nH]c(=O)[nH]c1=O | 5 | – |
| OCCNc1ncnc2[nH]cnc12 | 5.9 | – |
| Nc1nc2ccc(Cl)cc2[nH]1 | 72.3 | Activity [2]: inactive; inhibition [3]: inactive; Ki [4]: 10.6 µM |
| c1nc(NCC2CCCO2)c2nc[nH]c2n1 (centres undefined) | 25.1 | – |
| c1ccc(CCNc2ncnc3[nH]cnc23)cc1 | 66.4 | – |

| Structure (SMILES) | inhibition [1] [%] | also measured |
| --- | --- | --- |
| CC(C)c1n[nH]c(N)n1 | 3.9 | – |
| Nc1nc2cccc(-c3ccccc3)c2n1Cc1ccc(Cl)c(Cl)c1 | – | inhibition [5]: inactive; logD [7]: 3.7; EC50 [8]: 10 µM; inhibition [6]: inactive; Ki [4]: 0.007 µM |
| Nc1nc2ccccc2[nH]1 | – | inhibition [2]: inactive; inhibition [3]: inactive; Ki [4]: 288 µM |
| Nc1nc(Cc2nnc(N)[nH]2)n[nH]1 | 11.4 | – |
| Nc1nc(CCc2n[nH]c(N)n2)n[nH]1 | 6.9 | – |
| O=c1[nH]cc(/N=C/c2ccc(Br)cc2)c(=O)[nH]1 | 4.5 | – |
| Nc1nc(-c2ccc3c(c2)CCC3)cs1 | 32.3 | – |
| Nc1nc(-c2ccncc2)cs1 | 31.3 | – |
| CC(Nc1c[nH]c(=O)[nH]c1=O)c1ccccc1 (centres undefined) | 17.4 | – |
| Cc1cccc(-c2ccc3nc(N)[nH]c3c2)c1 | – | inhibition [2]: inactive; inhibition [3]: inactive; Ki [4]: 9.8 µM |
| O=C(Nc1ncnc2nc[nH]c12)c1ccccc1 | 4.5 | – |
| Nc1nc2cccc(Cl)c2n1Cc1ccc(Cl)c(Cl)c1 | – | inhibition [5]: inactive; inhibition [6]: inactive; Ki [4]: 0.51 µM |
| Nc1nc2ccccc2n1CCc1ccccc1 | – | inhibition [2]: inactive; inhibition [3]: inactive |
| Cc1[nH]c(=O)[nH]c(=O)c1Cc1ccccc1 | -0.3 | – |
| Cc1cc(C)n(-c2cc(=O)[nH]c(=O)[nH]2)n1 | -4 | – |
| O=c1cc(Nc2ccc(Cl)cc2)[nH]c(=O)[nH]1 | 11.8 | – |

Continued, in another order:

| inhibition [1] [%] | Structure (SMILES) | also measured |
| --- | --- | --- |
| 19.3 | Nc1nc(NCc2ccc(F)cc2)n[nH]1 | – |
| 5.7 | O=c1[nH]cc(COCc2ccccc2)c(=O)[nH]1 | – |
| -0.8 | Nc1nc(-c2ccc(Br)cc2)n[nH]1 | – |
| 19.8 | COc1ccccc1-c1nnc(N)[nH]1 | – |
| 23.1 | N#Cc1ccc(CSc2nnc(N)s2)cc1 | – |
| 7.9 | O=C(Nc1c[nH]c(=O)[nH]c1=O)c1ccccc1F | – |
| 21 | O=C(Cc1ccccc1Cl)Nc1c[nH]c(=O)[nH]c1=O | – |
| 10.7 | Nc1nc(CNC(=O)c2ccccc2)n[nH]1 | – |
| 9.3 | Nc1nc(-c2ccccc2Cl)n[nH]1 | – |
| 18.8 | Nc1nnc(-c2ccc(Cl)cc2Cl)[nH]1 | – |
| 20.2 | Cc1ccc(-c2n[nH]c(N)n2)cc1 | – |
| 17.6 | Cc1ccc(CSc2n[nH]c(N)n2)c(C)c1 | – |
| 44.2 | Cc1ccc(CNc2n[nH]c(N)n2)cc1 | – |
| 38.5 | Nc1nnc(SCC(=O)NCc2ccc3c(c2)OCO3)[nH]1 | – |
| 3.3 | Nc1nc(SCC(=O)NCc2ccco2)n[nH]1 | – |
| 18.1 | CNc1nc(N)c(C(=O)c2ccccc2)s1 | – |
